Screening data: PubChem BioAssay, Johns Hopkins Ion Channel Center
hERG protect: hERG rescue from dofetilide block, primary screen, cell-based, CHO-hERG, FluxOR thallium flux, dofetilide IC70. activation (rescue from dofetilide block), less the hit threshold, % at 10 µM. dofetilide IC70 present. 0.51% of 310,000 active. Voltage-gated inwardly rectifying potassium channel KCNH2 (Homo sapiens), Q12809;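 active = activation above the mean of controls blocked by dofetilide plus 5 SD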;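 note: thallium influx through hERG after potassium depolarization seen as dye fluorescence rise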
Target sequence (Q12809 whole entry, looked up): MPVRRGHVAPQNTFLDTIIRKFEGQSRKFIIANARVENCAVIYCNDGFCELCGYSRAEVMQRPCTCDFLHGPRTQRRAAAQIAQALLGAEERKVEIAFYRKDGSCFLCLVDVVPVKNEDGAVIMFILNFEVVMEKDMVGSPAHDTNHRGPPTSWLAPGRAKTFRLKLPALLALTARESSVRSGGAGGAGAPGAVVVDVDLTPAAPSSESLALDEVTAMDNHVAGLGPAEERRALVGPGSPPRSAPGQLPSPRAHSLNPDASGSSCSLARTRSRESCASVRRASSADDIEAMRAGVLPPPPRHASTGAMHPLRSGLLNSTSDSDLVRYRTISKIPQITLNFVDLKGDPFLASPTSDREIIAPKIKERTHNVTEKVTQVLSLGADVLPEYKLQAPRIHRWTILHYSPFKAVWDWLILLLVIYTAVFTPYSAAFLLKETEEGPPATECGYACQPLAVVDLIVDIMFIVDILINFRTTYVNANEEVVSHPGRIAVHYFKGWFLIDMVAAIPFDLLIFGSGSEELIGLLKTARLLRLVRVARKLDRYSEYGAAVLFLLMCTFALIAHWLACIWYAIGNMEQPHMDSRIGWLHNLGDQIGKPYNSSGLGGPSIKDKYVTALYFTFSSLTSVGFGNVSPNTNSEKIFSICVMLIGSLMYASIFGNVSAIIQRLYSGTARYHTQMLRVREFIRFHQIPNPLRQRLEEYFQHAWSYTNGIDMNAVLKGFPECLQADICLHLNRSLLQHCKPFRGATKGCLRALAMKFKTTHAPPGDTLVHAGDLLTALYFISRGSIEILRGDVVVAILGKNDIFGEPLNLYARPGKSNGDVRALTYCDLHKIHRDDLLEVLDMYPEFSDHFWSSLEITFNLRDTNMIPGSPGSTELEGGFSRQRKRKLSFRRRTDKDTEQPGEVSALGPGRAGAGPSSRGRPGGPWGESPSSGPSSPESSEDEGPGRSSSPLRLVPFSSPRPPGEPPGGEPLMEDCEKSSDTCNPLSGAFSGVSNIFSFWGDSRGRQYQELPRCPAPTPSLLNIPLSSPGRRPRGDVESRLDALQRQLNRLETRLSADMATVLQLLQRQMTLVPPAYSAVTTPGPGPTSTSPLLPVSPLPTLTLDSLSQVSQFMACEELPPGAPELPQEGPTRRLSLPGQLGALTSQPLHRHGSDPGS
KCNQ1 block: inhibitors of human KCNQ1 channel, primary screen, cell-based, thallium flux, high-throughput | Potassium voltage-gated channel subfamily KQT member 1 (Homo sapiens), P51787 | CHO-K1 KCNQ1, FluxOR thallium flux fluorescence; stronger effect = higher value | B-score at 10 µM | 1.3% of 310,000 active;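 active = compounds whose thallium flux B-score, printed positive for inhibition, exceeds three library SD while starting fluorescence stays within three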;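 note: channel opened by potassium depolarization with thallium stimulus after 20 min compound exposure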
KCNK3 block: human KCNK3 channel inhibitors, primary screen, CHO cells, FluxOR thallium flux, B-score; FluxOR fluorescence; stronger effect = lower value; B-score at 10 µM; 0.84% of 340,000 active; Potassium channel subfamily K member 3 (Homo sapiens), O14649;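 active = B-score under library mean minus 4 SD, starting fluorescence ratio at most library mean plus 5 SD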;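 note: more negative B-score means stronger inhibition of thallium flux through KCNK3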
KCNK9 block: KCNK9 potassium channel inhibitors, primary screen, HEK293 cells, thallium flux. Potassium channel subfamily K member 9 (Homo sapiens), Q9NPC2. FluxOR thallium flux fluorescence; stronger effect = lower value. B-score at 10 µM. 1.2% of 310,000 active;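 active = ratio B-score over 3 SD below the library mean, with starting fluorescence within 5 SD of its mean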;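 note: negative B-score means less thallium flux so channel inhibition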
KCNQ1 pot: potentiators or activators of KCNQ1 channel, primary screen, cell-based, thallium flux, high-throughput | Potassium voltage-gated channel subfamily KQT member 1 (Homo sapiens), P51787 | CHO-K1 KCNQ1, thallium flux FluxOR fluorescence; stronger effect = higher value | B-score at 10 µM | 0.35% of 310,000 active | AID 2648, 2010;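 active = fluorescence ratio B-score, a plate-corrected score, at least three library SD, with initial intensity B-score within 5 SD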
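assay system = CHO-K1 cells stably expressing KCNQ1 | medium = assay buffer, equal DMSO in all wells | timing = 37 °C overnight plating, 90-min dark dye load, 20-min compound pretreatment | measured by = kinetic FluxOR thallium fluorescence, 10-s 1-Hz baseline, 110-s post-stimulus read | measure = fluorescence change relative to baseline, converted to B score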
KCNQ1 inh valid: KCNQ1 potassium channel inhibitors, confirmation, cell-based, Tl flux, duplicate | AID 588353, 2011 | KCNQ1 cell line, FluxOR thallium flux fluorescence | shares compounds with KCNQ1 block | inhibition, % at 10 µM | 93% of 1,600 active;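 active = primary screen active, with duplicate mean exceeding buffer control mean plus 3 SD of buffer wells, cut at about 28% in these data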;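 note: 0% = buffer control ratio and 100% = XE991 inhibitor control ratio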
CHO KCNQ1 ctr: thallium flux effects in parental CHO cells, counter-screen for KCNQ1 inhibitor project, cell-based, Tl flux; shares compounds with KCNQ1 block; parental CHO-K1, FluxOR thallium flux fluorescence ratio; stronger effect = lower value; zero means no signal rise above baseline; fluorescence ratio (Tl flux) at 10 µM; 21% of 1,600 active; AID 588366, 2011;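 active = mean of duplicate thallium-flux fluorescence ratios in parental host cells more than 5 SD below the buffer control mean, cut at about 0.38 in these data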;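 note: ratio is peak minus minimum fluorescence divided by baseline fluorescence; actives read low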
KCNQ1 APC inh: KCNQ1 channel inhibitors, confirmation, orthogonal assay, cell-based, automated electrophysiology; AID 624120, 2012; shares compounds with KCNQ1 block; 20% of 490 active; KCNQ1-CHO cells, automated patch clamp current; calls only at 10 µM;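 active = KCNQ1 current drop exceeding 3 SD of negative control wells, seen in both duplicate runs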;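 note: steady state current during a 2 s step from -80 to +40 mV; negative values mean current inhibition and positive values mean potentiation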
KCNQ2 inh: KCNQ2 channel inhibition, selectivity assay for KCNQ1 inhibitor project, cell-based. 71% of 1,600 active. KCNQ2 cells, FluxOR thallium flux fluorescence. inhibition, % at 10 µM. shares compounds with KCNQ1 block. AID 651746, 2012;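 active = mean percent inhibition of the KCNQ2 thallium signal more than 5 SD above the buffer-only control wells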;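 note: KCNQ2 expressed in CHO cells; 0% = buffer control wells and 100% = XE-991 inhibitor control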
KCNQ1-KCNE1 inh: KCNQ1/KCNE1 channel inhibition, selectivity assay for KCNQ1 inhibitor project, CHO-K1 cells, thallium flux, FluxOR; 77% of 1,600 active; FluxOR thallium flux fluorescence; inhibition, % at 10 µM; shares compounds with KCNQ1 block;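 active = mean percent inhibition of duplicate wells above the buffer-only control mean plus 3 SD of those controls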;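 note: 0% = buffer only wells and 100% = XE-991 inhibitor control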
KCNK9 inh conf: KCNK9 potassium channel inhibitors, confirmation, HEK293 cells, thallium flux, duplicate; shares compounds with KCNK9 block; FluxOR thallium flux fluorescence; inhibition, % at 10 µM; 43% of 4,900 active; AID 492992, 2010;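 active = thallium signal inhibited by more than 5 SD of the compound-free buffer control wells, on both duplicate plates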;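 note: 0% = assay buffer control wells without compound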
Kir2-1 spec: mouse Kir2.1 channel inhibition, confirmation, selectivity assay for KCNK9 modulator project, cell-based, HEK293, thallium flux | shares compounds with KCNK9 block | Kir2.1 cells, FluxOR thallium flux fluorescence | inhibition, % at 10 µM | 4% of 4,900 active;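 active = thallium signal drop more than 5 SD beyond the mean of the no-compound control wells, seen in both duplicate plates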;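 note: signal is fluorescence rise after thallium addition divided by baseline fluorescence; plate controls were assay buffer only for no effect and full block by chlorpromazine control for full effect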
HEK293 Tl ctr: thallium flux in non-induced HEK293 cells, confirmation, counter-screen for KCNK9 inhibitor project, cell-based, second counter screen, non-induced KCNK9-HEK293; inhibition, % at 10 µM; shares compounds with KCNK9 block; 40% of 4,900 active; FluxOR thallium flux;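 active = thallium signal drop beyond 5 SD of the untreated control mean, on both duplicate plates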;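 note: plate controls were buffer only IC0 wells for no effect and SID17386958 at its maximal inhibitory level for full effect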
Active calls of the source: *; i = inactive; . = no result given; + = active, no number. Rows were chosen to be rich in hits. Some 3.1% of all compounds tested hit in one or more screens of this group.

SMILES	hERG protect	KCNQ1 block	KCNK3 block	KCNK9 block	KCNQ1 pot	KCNQ1 inh valid	CHO KCNQ1 ctr	KCNQ2 inh	KCNQ1-KCNE1 inh	KCNK9 inh conf	Kir2-1 spec	HEK293 Tl ctr	others
CC1Cc2nc(SCC(=O)N3CCN(c4ccccc4)CC3)n(CCc3ccccc3)c(=O)c2S1 (centres undefined)	-26	8*	i	i	i	70*	0.44	84%*	175%*	i	i	i
O=C(CC1SC(=Nc2ccccc2)N(CCCO)C1=O)Nc1ccc(Cl)cc1 (centres undefined)	-26	9*	i	i	i	72*	0.51	78%*	110%*	i	i	i
S=C(c1ccc(-c2cccc(Cl)c2)o1)N1CCCCC1	-9	6*	i	-8.8*	i	92*	0.41	87%*	100%*	32%*	i	32%*	KCNQ1 APC inh=i
CCOC(=O)c1nncc(-c2ccccc2)n1	.	.	i	.	.	.	.	.	.	.	.	.
O=S(=O)(NC1CC1)c1ccccc1	1	i	i	i	i	.	.	.	.	.	.	.
O=[N+]([O-])c1ccc(-[n+]2ccc3ccccc3c2)c([N+](=O)[O-])c1	-13	i	i	i	i	.	.	.	.	.	.	.
O=C(Nc1ccc(Cl)c(Cl)c1)Nc1ccccc1NS(=O)(=O)c1cccs1	-29	18*	i	-13*	i	114*	0.43	77%*	43%*	44%*	i	i	KCNQ1 APC inh=i
CC(Oc1ccccc1)C(=O)N1CCC2(CC1)CC(=O)c1ccccc1O2 (centres undefined)	-7	i	i	i	i	.	.	.	.	.	.	.
O=C(Nc1cccc(Cl)c1)Nc1cc(S(=O)(=O)N2CCCCC2)ccc1Cl	-31	8*	i	i	i	104*	0.47	67%*	105%*	i	i	i
CCOc1ccccc1C(=O)OCC(=O)Nc1cc(Cl)ccc1Oc1ccccc1	-9	8*	i	-8.1*	i	87*	0.41	76%*	106%*	32%*	i	40%*
CC(C)CC(C(=O)Nc1oc(-c2ccco2)c(-c2ccco2)c1C#N)N1C(=O)c2ccccc2C1=O (centres undefined)	3	9*	-11*	-11*	i	112*	0.42	88%*	65%*	72%*	i	26%*	KCNQ1 APC inh=i
CN(C)CCCNC(=O)c1ccccn1	-5	i	i	i	i	.	.	.	.	.	.	.
CC(C)CC(=O)Nc1cccc(-c2csc(-c3ccccc3)n2)c1	-12	18*	i	-14*	i	148*	0.35*	i	+	67%*	i	32%*
Cc1csc(NC(=O)c2c(O)c3c(n(CC(C)C)c2=O)CCCC3)n1	-2	10*	-9.8*	-14*	i	104*	0.48	108%*	90%*	55%*	i	35%*	KCNQ1 APC inh=i
N#CCC(=O)Nc1ccc(C(=O)OCC(=O)Nc2ccccc2Sc2ccccc2)cc1	-5	6*	i	-9.1*	i	99*	0.43	91%*	153%*	50%*	i	34%*	KCNQ1 APC inh=+
CCCc1nc(SCC(=O)N2CCC(Cc3ccccc3)CC2)c2c(=O)n(C)c(=O)n(C)c2n1	-34	6*	i	i	i	98*	0.41	i	i	i	i	i
CN(C1CCCCC1)C(CNS(=O)(=O)c1ccc(Cl)cc1)c1ccccc1 (centres undefined)	-4	i	i	i	i	.	.	.	.	.	.	.
COc1ccccc1NC(=O)c1ccccc1C(=O)O	-2	i	i	i	i	.	.	.	.	.	.	.
O=C(OCC(=O)N(C1CCCCC1)C1CCCCC1)c1ccccc1O	-7	7*	i	-9.4*	i	116*	0.4	124%*	179%*	37%*	i	24%*	KCNQ1 APC inh=+
CCN1C[C@@H]2[C@@H]3C(=O)N(C)C(=O)[C@@H]3[C@](CC)(C(=O)OC)N2C1=NCc1ccccc1	.	.	i	.	.	.	.	.	.	.	.	.
O=C(CSCc1cnn(-c2ccccc2)c1-n1cccc1)NCc1cccs1	-7	7*	i	i	i	64*	0.5	i	102%*	i	i	i
CC(C)[C@H](NC(=O)OCc1ccccc1)C(=O)OCC(=O)N1C(C)CCCC1C (some centres undefined)	.	.	i	.	.	.	.	.	.	.	.	.
CC(C)Oc1cccc(C(=O)C2CCCN(C(=O)c3ccsc3)C2)c1 (centres undefined)	-11	i	i	i	i	.	.	.	.	i	i	i
CC1C(=O)N2CCCc3cc(S(=O)(=O)Nc4ccccc4C(N)=O)cc1c32 (centres undefined)	-7	i	i	i	i	.	.	.	.	.	.	.
